Among the data in ChEMBL document CHEMBL2046422, “Structure-activity relationship of nonacidic quinazolinone inhibitors of human microsomal prostaglandin synthase 1 (mPGES 1)” (J Med Chem, 2012) are inhibition and Activity values, retold here.

For experiment [1], the target named is T1, Prostaglandin E synthase (Mus musculus) (UniProt Q9JM51).
T1 sequence (whole entry): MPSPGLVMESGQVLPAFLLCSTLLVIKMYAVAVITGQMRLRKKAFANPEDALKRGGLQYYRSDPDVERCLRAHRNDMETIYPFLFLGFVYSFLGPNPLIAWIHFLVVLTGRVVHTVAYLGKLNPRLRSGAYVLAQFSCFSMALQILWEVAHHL
Description: Inhibition of mPGES-1 derived from LPS stimulated mouse NIH3T3 cells microsomal fraction using PGH2 as substrate at 1 uM preincubated for 30 mins prior to substrate addition measured after 1 min by LC-MS/MS analysis relative to control.

The target in experiment [2] is T2, 5-lipoxygenase/FLAP (Homo sapiens) (UniProt P09917+P20292). Description: Inhibition of 5-lipoxygenase/FLAP in calcium ionophore-stimulated human whole blood assessed as residual 15(s)HETE level at 10 uM preincubated for 15 mins prior to calcium ionophore-stimulation measured after 15 mins by LC-MS/MS analysis. Type of experiment: protein-complex assay. The essentials: (§1)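 Heparinized human whole blood (500 μL) was preincubated with compound for 15 min at 37 °C. It was then stimulated with 20 μM calcium ionophore A23187 in autologous plasma for 15 min at 37 °C and chilled on ice for 5 min. Plasma was collected by centrifugation at 4 °C. Eicosanoids were recovered by liquid–liquid extraction with deuterated internal standards and quantified by LC-MS/MS (MRM). Levels are relative to vehicle-treated blood.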

For experiment [3], the target named is Prostaglandin G/H synthase 1 (Homo sapiens) (UniProt P23219). Description: Inhibition of COX1 in human whole blood assessed as residual TXB2 level at 10 uM after 1 hr by LC-MS/MS analysis relative to control. The essentials: (§2)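 Human venous blood was drawn without additives, and compound was added. Samples clotted at 37 °C for 1 h; negative controls were chilled on ice at once. After 5 min on ice, plasma was separated at 4 °C. It was mixed with H₃PO₄, EDTA, BHT and deuterated internal standards, then put through solid-phase extraction. TXB₂ and PGD₂ were measured by LC-MS/MS, relative to vehicle-treated blood.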

Experiment [4] concerns the target T3, Prostaglandin E synthase (Homo sapiens) (UniProt O14684).
T3 sequence (whole entry): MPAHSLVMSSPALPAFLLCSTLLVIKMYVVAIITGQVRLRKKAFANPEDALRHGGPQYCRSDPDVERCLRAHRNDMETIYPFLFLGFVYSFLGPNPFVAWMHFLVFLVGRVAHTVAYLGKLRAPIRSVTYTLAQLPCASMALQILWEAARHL
Description: Inhibition of mPGES-1 in IL1beta and TNFalpha-stimulated human HeLa cells assessed as PGE2 level after 24 hrs by LC-MS/MS analysis. Type of experiment: cell-based. An outline of the steps:
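HeLa cells (2 × 10⁴) were grown 24 h at 37 °C. The medium was then replaced with IL-1β (1 ng/mL) + TNFα (5 ng/mL), or PBS for unstimulated controls, together with compound at 1, 10 or 100 μM, or DMSO, for 24 h at 37 °C. Supernatant PGE₂ was quantified by LC-MS/MS after solid-phase extraction with deuterated standards. Inhibition is percent of DMSO control corrected for unstimulated background, SEM, n ≥ 3.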

Experiment [5] addresses T3, Prostaglandin E synthase (Homo sapiens). In words: Inhibition of mPGES-1 derived from IL1beta and TNFalpha stimulated human HeLa cells microsomal fraction using PGH2 as substrate at 1 uM preincubated for 30 mins prior to substrate addition measured after 1 min by LC-MS/MS analysis relative to control. The essentials:
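Microsomes were pelleted by ultracentrifugation and resuspended in buffer with 2.5 mM GSH; protein was measured by Bradford. PGE₂ was read by LC-MS/MS after solid-phase extraction with deuterated standards; n ≥ 3.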

Experiment [6] deals with T1, Prostaglandin E synthase (Mus musculus). In words: Inhibition of mPGES-1 derived from LPS stimulated mouse RAW264.7 cells microsomal fraction using PGH2 as substrate at 1 uM preincubated for 30 mins prior to substrate addition measured after 1 min by LC-MS/MS analysis relative to control. An outline of the steps:
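Microsomes came from RAW 264.7 cells stimulated with LPS for 16 h. They were prepared by sonication and ultracentrifugation in 0.1 M potassium phosphate, pH 7.4, with GSH and protease inhibitors, and resuspended with 2.5 mM GSH; protein was measured by Bradford. Compound was tested at the stated final concentration. PGE₂ was quantified by LC-MS/MS after solid-phase extraction with PGE₂-d₄/PGD₂-d₄ standards; SEM, n ≥ 3.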

For experiment [7], the target named is T2, 5-lipoxygenase/FLAP (Homo sapiens). In words: Inhibition of 5-lipoxygenase/FLAP in calcium ionophore-stimulated human whole blood assessed as residual (+/-)11HETE level at 10 uM preincubated for 15 mins prior to calcium ionophore-stimulation measured after 15 mins by LC-MS/MS analysis. Format: protein-complex assay. The essentials: as §1
Experiment [8] deals with Prostaglandin G/H synthase 1 (Homo sapiens) (UniProt P23219). In words: Inhibition of COX1 in human whole blood assessed as residual PGD2 level at 10 uM after 1 hr by LC-MS/MS analysis relative to control. The essentials:
as §2

Experiment [9] concerns the target T4, Prostaglandin G/H synthase 2 (Homo sapiens) (UniProt P35354).
T4 sequence (whole entry): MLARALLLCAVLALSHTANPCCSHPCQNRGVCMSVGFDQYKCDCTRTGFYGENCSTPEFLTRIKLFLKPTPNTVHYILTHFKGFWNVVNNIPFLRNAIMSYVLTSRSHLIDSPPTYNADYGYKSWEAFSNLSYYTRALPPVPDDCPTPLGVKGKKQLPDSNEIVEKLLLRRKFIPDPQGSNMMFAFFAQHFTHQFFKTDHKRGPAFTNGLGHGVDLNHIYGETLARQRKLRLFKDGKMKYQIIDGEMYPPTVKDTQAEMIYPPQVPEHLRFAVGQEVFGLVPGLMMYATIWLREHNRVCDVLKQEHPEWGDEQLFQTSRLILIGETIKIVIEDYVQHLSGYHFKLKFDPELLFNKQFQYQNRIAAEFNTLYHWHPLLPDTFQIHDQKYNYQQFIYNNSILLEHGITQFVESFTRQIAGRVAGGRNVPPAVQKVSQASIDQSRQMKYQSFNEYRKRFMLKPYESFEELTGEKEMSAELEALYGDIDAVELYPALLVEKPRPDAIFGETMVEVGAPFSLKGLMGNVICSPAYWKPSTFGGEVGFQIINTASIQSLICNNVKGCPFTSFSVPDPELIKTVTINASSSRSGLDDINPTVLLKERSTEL
In words: Inhibition of COX2 in LPS-stimulated human whole blood assessed as residual PGF2alpha level at 100 uM preincubated for 15 mins prior to LPS-stimulation measured after 24 hrs by LC-MS/MS analysis relative to control. The essentials: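 Human whole blood received compound in DMSO plus acetylsalicylic acid (10 μg/mL) to block COX-1, 15 min at 37 °C. LPS (10 μg/mL final) in autologous plasma was added to induce COX-2/mPGES-1, and blood was incubated 24 h at 37 °C. Samples were chilled on ice 5 min, and plasma prostaglandins were extracted by solid-phase extraction and quantified by LC-MS/MS. Values are relative to vehicle.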

In experiment [10] the target is T2, 5-lipoxygenase/FLAP (Homo sapiens). In words: Inhibition of 5-lipoxygenase/FLAP in calcium ionophore-stimulated human whole blood assessed as residual 12(s)HETE level at 10 uM preincubated for 15 mins prior to calcium ionophore-stimulation measured after 15 mins by LC-MS/MS analysis. Format: protein-complex assay. The essentials:
as §1

Prostaglandin G/H synthase 1 (Homo sapiens), sequence (P23219 whole entry): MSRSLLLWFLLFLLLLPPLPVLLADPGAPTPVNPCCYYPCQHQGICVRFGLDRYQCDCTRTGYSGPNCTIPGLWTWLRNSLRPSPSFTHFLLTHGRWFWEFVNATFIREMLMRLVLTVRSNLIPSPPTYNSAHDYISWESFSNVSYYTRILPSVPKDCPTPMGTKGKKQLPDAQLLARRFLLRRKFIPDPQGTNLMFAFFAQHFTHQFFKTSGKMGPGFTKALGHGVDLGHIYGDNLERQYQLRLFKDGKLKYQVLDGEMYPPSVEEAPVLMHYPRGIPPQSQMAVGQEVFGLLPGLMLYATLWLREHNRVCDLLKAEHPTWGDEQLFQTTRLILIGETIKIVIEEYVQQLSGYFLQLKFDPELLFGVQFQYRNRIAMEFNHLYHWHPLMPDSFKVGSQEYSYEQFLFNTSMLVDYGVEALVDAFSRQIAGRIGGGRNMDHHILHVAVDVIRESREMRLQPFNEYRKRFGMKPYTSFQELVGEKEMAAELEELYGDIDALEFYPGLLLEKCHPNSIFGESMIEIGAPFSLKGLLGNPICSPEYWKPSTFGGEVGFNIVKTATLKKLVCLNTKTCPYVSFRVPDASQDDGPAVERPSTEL

For orientation: inhibition means the relative decrease from the control value, in per cent. For the molecule `CCCc1nc2ccc(NC(=O)c3ccccc3Cl)cc2c(=O)n1Cc1ccc(-c2ccccc2)cc1`, the inhibition in experiment [1] was 20.3%; in experiment [4], “Dose-dependent effect”; in [5], 74.2%; in [6], 11.8%. Moreover, the Activity was 94.2% in experiment [2]; 86.4% in experiment [3]; 84.8% in experiment [7]; 84.9% in experiment [8]; 92.6% in experiment [9]; 110% in experiment [10].

`CCCc1nc2ccc(NC(=O)c3ccccc3Cl)cc2c(=O)n1Cc1ccc(-c2ccc(Cl)cc2)cc1`: the inhibition in experiment [1] was 17.1%; in experiment [4], “Dose-dependent effect”; in experiment [5], 68.8%; in experiment [6], 12.4%. The Activity worked out at 93.8% in experiment [2]; 97.3% in [3]; 85.2% in experiment [7]; 96.1% in experiment [8]; 234% in [9]; 93.2% in experiment [10].

With `CCCc1nc2ccc(NC(=O)c3ccccc3Cl)cc2c(=O)n1Cc1ccc(-c2cccc(Cl)c2)cc1`, the inhibition in experiment [1] is 10.7%; in experiment [4], “Dose-dependent effect”; in [5], 66.7%; in experiment [6], 8.4%. Moreover, the Activity turned out to be 83.1% in [2]; 90% in experiment [3]; 76.8% in experiment [7]; 98.5% in experiment [8]; 94.2% in experiment [9]; 80% in [10].

For the molecule `CCCc1nc2ccc(NC(=O)c3ccccc3Cl)cc2c(=O)n1Cc1ccc(-c2cccc(OC)c2)cc1`, the inhibition is 4.6% in experiment [1], “Dose-dependent effect” in experiment [4], 71.5% in experiment [5] and 15.3% in experiment [6]. Besides, the Activity in experiment [2] worked out at 80%; in [3], 89%; in experiment [7], 77%; in [8], 91.7%; in [9], 92.5%; in experiment [10], 85.5%.

As for `CCCc1nc2ccc(NC(=O)c3c(F)cccc3Cl)cc2c(=O)n1Cc1cccc(Cl)c1`, the Activity in experiment [2] was 111%; in [3], 84.4%; in experiment [7], 123%; in [8] it was 89.4%; in [9], 97%; in experiment [10], 123%. The figures for the inhibition result in experiment [4], in [5] and in experiment [6] were “Dose-dependent effect”, 75.6% and -8.7%, respectively.

Turning to `CCCc1nc2ccc(NC(=O)c3ccccc3Cl)cc2c(=O)n1Cc1cccc(Cl)c1`, the inhibition in [1] is -0.8%; in experiment [4], “Dose-dependent effect”; in experiment [5] it was 86.3%; in [6], 9.5%. Further, the Activity in experiment [2] was found to be 90.3%; in [3] it was 90.4%; in [7], 71.6%; in [8], 86.5%; in experiment [9] it was 81.3%; in experiment [10], 92.8%.

Take `CCCc1nc2ccc(NC(=O)c3ccccc3C)cc2c(=O)n1Cc1cccc(Cl)c1`: the inhibition was 0.9% in [1], “Dose-dependent effect” in experiment [4], 63.1% in experiment [5] and 6% in experiment [6]. Also, the Activity in experiment [2] was 83.4%; in [3], 81.9%; in experiment [7] it was 86.5%; in [8], 128%; in experiment [9], 93.8%; in [10] it was 88.9%.
